Source: ChEMBL document CHEMBL2163316, “Discovery of (S)-6-(3-cyclopentyl-2-(4-(trifluoromethyl)-1H-imidazol-1-yl)propanamido)nicotinic acid as a hepatoselective glucokinase activator clinical candidate for treating type 2 diabetes mellitus” (J Med Chem, 2012)
≈ marks a conversion by molar mass, not a printed value.

Assays:
[1] = Oral bioavailability in rat at 5 mg/kg; format: ADME, organism-based; settings: in vivo
Summary of the method: (§1)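 Pharmacokinetic parameters are the geometric mean of n = 2 animals per group unless otherwise noted.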

[2] = Ratio of free drug uptake in brain to plasma of Wistar rat at 100 mg/kg, po administered for 28 days measured 4 hrs post last dosing; format: ADME, organism-based; design: dose 100 mg/kg, route oral; settings: BLD = below limit of detection
Summary of the method: (§2)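 Oral repeat dosing: rats for 28 days, dogs for 4 days. Plasma, liver, pancreas and brain were sampled at 4 h postdose on the last day. Ratios use free drug concentrations, converted with unbound fractions from equilibrium dialysis (plasma at 50 μM, tissues at 1 μM). BLQ = below limit of quantification.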

Canis familiaris [3] = test: fAUC (0 to 24 hrs) in dog at 1 mg/kg, iv; format: ADME, organism-based, Canis lupus familiaris; design: dose 1 mg/kg, route intravenous; settings: in vivo
Rattus norvegicus [4] = test: fCmax in rat at 5 mg/kg, po; format: ADME, organism-based; design: dose 5 mg/kg, route oral; settings: in vivo
[5] = Ratio of free drug uptake in liver to plasma of dog at 50 mg/kg, po administered for 4 days measured 4 hrs post last dosing; format: ADME, organism-based, Canis lupus familiaris; design: dose 50 mg/kg, route oral; summary of the method: as §2
Rattus norvegicus [6] = test: fAUC (0 to 24 hrs) in rat at 5 mg/kg, po; format: ADME, organism-based; design: dose 5 mg/kg, route oral; settings: in vivo
[7] = Thermodynamic solubility of the compound at pH 6.5; format: physicochemical; settings: buffer, read-out: Therm_solubility
[8] = Ratio of free drug uptake in pancreas to plasma of Wistar rat at 100 mg/kg, po administered for 28 days measured 4 hrs post last dosing; format: ADME, organism-based; design: dose 100 mg/kg, route oral; summary of the method: as §2
[9] = Volume of distribution at steady state in dog at 1 mg/kg, iv; format: ADME, organism-based, Canis lupus familiaris; design: dose 1 mg/kg, route intravenous; settings: in vivo, read-out: Vdss; summary of the method: as §1
[10] = Ratio of free drug uptake in liver to plasma of Wistar rat at 100 mg/kg, po administered for 28 days measured 4 hrs post last dosing; format: ADME, organism-based; design: dose 100 mg/kg, route oral; summary of the method: as §2
[11] = Oral bioavailability in monkey at 3 mg/kg; format: ADME, organism-based, Macaca mulatta; settings: rhesus monkey, in vivo; summary of the method: as §1
Rhesus monkey [12] = test: fAUC (0 to 24 hrs) in monkey at 3 mg/kg, po; format: ADME, organism-based, Macaca mulatta; design: dose 3 mg/kg, route oral; settings: in vivo
[13] = Renal excretion in rat; format: ADME, organism-based, Kidney; settings: urine, read-out: Drug excretion
Canis familiaris [14] = test: fCmax in dog at 5 mg/kg, po; format: ADME, organism-based, Canis lupus familiaris; design: dose 5 mg/kg, route oral; settings: in vivo
[15] = Fraction absorbed in portal vein cannulated rat at 5 mg/kg, po; settings: in vivo, read-out: Fabs
Canis familiaris [16] = test: fCmax in dog at 1 mg/kg, iv; format: ADME, organism-based, Canis lupus familiaris; design: dose 1 mg/kg, route intravenous; settings: in vivo
[17] = Volume of distribution at steady state in monkey at 0.5 mg/kg, iv; format: ADME, organism-based, Macaca mulatta; design: dose 0.5 mg/kg, route intravenous; settings: rhesus monkey, in vivo, read-out: Vdss; summary of the method: as §1
[18] = Drug excretion in rat bile; format: ADME, tissue-based; settings: read-out: Drug excretion
Rhesus monkey [19] = test: fCmax in monkey at 0.5 mg/kg, iv; format: ADME, organism-based, Macaca mulatta; design: dose 0.5 mg/kg, route intravenous; settings: in vivo
[20] = Volume of distribution at steady state in rat at 1 mg/kg, iv; format: ADME, organism-based; design: dose 1 mg/kg, route intravenous; settings: in vivo, read-out: Vdss; summary of the method: as §1
Rattus norvegicus [21] = test: fAUC (0 to 24 hrs) in rat at 1 mg/kg, iv; format: ADME, organism-based; design: dose 1 mg/kg, route intravenous; settings: in vivo
Rattus norvegicus [22] = test: fCmax in rat at 1 mg/kg, iv; format: ADME, organism-based; design: dose 1 mg/kg, route intravenous; settings: in vivo
Rhesus monkey [23] = test: fAUC (0 to 24 hrs) in monkey at 0.5 mg/kg, iv; format: ADME, organism-based, Macaca mulatta; design: dose 0.5 mg/kg, route intravenous; settings: in vivo
[24] = Ratio of free drug uptake in brain to plasma of dog at 50 mg/kg, po administered for 4 days measured 4 hrs post last dosing; format: ADME, organism-based, Canis lupus familiaris; design: dose 50 mg/kg, route oral; settings: read-out: BPR; summary of the method: as §2
[25] = Kinetic solubility of the compound; format: physicochemical; settings: read-out: Kinetic_solubility
Rhesus monkey [26] = test: fCmax in monkey at 3 mg/kg, po; format: ADME, organism-based, Macaca mulatta; design: dose 3 mg/kg, route oral; settings: in vivo
[27] = Oral bioavailability in dog at 5 mg/kg; format: ADME, organism-based, Canis lupus familiaris; settings: in vivo
[28] = Ratio of free drug uptake in pancreas to plasma of dog at 50 mg/kg, po administered for 4 days measured 4 hrs post last dosing; format: ADME, organism-based, Canis lupus familiaris; design: dose 50 mg/kg, route oral; summary of the method: as §2
Canis familiaris [29] = test: fAUC (0 to 24 hrs) in dog at 5 mg/kg, po; format: ADME, organism-based, Canis lupus familiaris; design: dose 5 mg/kg, route oral; settings: in vivo

bioavailability [1]: 18%
BPR [2]: BLD
fAUC (Canis familiaris [3]): 79.1 ng·h/mL
fCmax (Rattus norvegicus [4]): 5.4 ng/mL
Kp uu at 4 h [5]: 14.5
fAUC (Rattus norvegicus [6]): 30.3 ng·h/mL
solubility thermodynamic [7]: 4200 µg/mL (≈ 10.6 mM)
Kp uu at 4 h [8]: 0.14
Vd [9]: 1.6 L/kg
Kp uu at 4 h [10]: 10.5
bioavailability [11]: 35%
fAUC (Rhesus monkey [12]): 94.7 ng·h/mL
dose excreted [13]: 11%
fCmax (Canis familiaris [14]): 23.3 ng/mL
Fa [15]: 53%
fCmax (Canis familiaris [16]): 479 ng/mL
Vd [17]: 0.7 L/kg
dose excreted [18]: 62%
fCmax (Rhesus monkey [19]): 219 ng/mL
Vd [20]: 2 L/kg
fAUC (Rattus norvegicus [21]): 34.7 ng·h/mL
fCmax (Rattus norvegicus [22]): 176 ng/mL
fAUC (Rhesus monkey [23]): 46.2 ng·h/mL
Kp uu at 4 h [24]: 0.009
solubility kinetic [25]: 524 µM (≈ 208 µg/mL)
fCmax (Rhesus monkey [26]): 13.6 ng/mL
bioavailability [27]: 18%
Kp uu at 4 h [28]: 0.25
fAUC (Canis familiaris [29]): 72.6 ng·h/mL
SMILES: O=C(O)c1ccc(NC(=O)[C@H](CC2CCCC2)n2cnc(C(F)(F)F)c2)nc1 [PF-04991532]
